The test system of series [1] is NCI-H1581. Briefly: Antitumor activity against human NCI-H1581 cells xenografted in nude mouse assessed as tumor growth inhibition at 10 mg/kg, po qd for 7 to 10 days relative to control. Format: functional. As to conditions: read-out: TGI. In short, it runs like this: (§1)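 Female nude mice, 4-6 weeks old. NCI-H1581 cells (5×10^6 in 200 µL) injected s.c., grown to 700-800 mm³, then 1-mm³ fragments implanted s.c. by trocar. At 100-150 mm³ animals were randomized (vehicle n=12, treated n=6) and dosed orally once daily for 7 days. Tumours measured twice weekly, volume = length×width²/2. TGI calculated from change in tumour volume versus vehicle on the final day, with Student's t-test.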

The target in series [2] is Cyclin-dependent kinase 4 (Homo sapiens) (UniProt P11802). Briefly: Inhibition of CDK4 (unknown origin) at 10 nM relative to control.
Sequence of Cyclin-dependent kinase 4 (Homo sapiens) (P11802 whole entry): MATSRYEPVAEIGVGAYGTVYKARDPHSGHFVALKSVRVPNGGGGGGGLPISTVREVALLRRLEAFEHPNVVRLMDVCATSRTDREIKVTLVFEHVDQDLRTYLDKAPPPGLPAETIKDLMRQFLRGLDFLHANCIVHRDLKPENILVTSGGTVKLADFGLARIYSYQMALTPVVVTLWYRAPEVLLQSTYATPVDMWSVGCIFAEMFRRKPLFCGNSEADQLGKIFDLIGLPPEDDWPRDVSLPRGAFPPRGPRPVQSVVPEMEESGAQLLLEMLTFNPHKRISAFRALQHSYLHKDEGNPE
The target in series [3] is Tyrosine-protein kinase BTK (Homo sapiens) (UniProt Q06187). The experiment in a line: Inhibition of BTK (unknown origin) at 1000 nM relative to control.
Sequence of Tyrosine-protein kinase BTK (Homo sapiens) (Q06187 whole entry, the tested form may be a part): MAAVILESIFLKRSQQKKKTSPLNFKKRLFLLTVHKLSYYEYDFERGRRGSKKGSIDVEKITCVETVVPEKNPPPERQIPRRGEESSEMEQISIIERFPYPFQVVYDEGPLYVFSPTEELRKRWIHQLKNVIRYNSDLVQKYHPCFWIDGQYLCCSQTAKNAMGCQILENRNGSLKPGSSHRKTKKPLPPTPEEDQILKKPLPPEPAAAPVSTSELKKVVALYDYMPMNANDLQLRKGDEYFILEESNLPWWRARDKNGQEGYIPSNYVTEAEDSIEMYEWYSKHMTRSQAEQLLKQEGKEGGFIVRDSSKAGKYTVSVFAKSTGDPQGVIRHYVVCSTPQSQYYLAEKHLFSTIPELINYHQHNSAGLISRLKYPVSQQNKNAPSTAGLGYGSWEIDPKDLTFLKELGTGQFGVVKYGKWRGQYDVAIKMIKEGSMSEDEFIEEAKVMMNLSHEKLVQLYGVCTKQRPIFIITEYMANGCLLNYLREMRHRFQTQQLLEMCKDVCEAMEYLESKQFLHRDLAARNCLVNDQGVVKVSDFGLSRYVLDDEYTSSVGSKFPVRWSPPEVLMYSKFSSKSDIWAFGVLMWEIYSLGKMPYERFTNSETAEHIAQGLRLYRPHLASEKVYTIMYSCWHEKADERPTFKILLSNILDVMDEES
Series [4] concerns the target Tyrosine-protein kinase JAK2 (Homo sapiens) (UniProt O60674). Briefly: Inhibition of JAK2 (unknown origin) at 10 nM relative to control. An outline of the steps: (§2)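 Purified recombinant kinase domains run in ELISA on precoated poly(Glu,Tyr) 4:1 (20 µg/mL) with 10 µM ATP in 50 mM HEPES pH 7.4, 50 mM MgCl2, 0.5 mM MnCl2, 0.2 mM Na3VO4, 1 mM DTT; 1% DMSO control; 60 min at 37 °C. Phosphotyrosine read by PY99 antibody, HRP anti-mouse IgG, OPD/H2O2 at 490 nm; inhibition = [1−A490/A490control]×100%; two separate experiments.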

Series [5] has as its target Proto-oncogene tyrosine-protein kinase Src (Homo sapiens) (UniProt P12931). The experiment in a line: Inhibition of c-Src (unknown origin) at 1000 nM relative to control. An outline of the steps: (§3)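 ELISA with purified recombinant kinase on plates precoated with poly(Glu,Tyr) 4:1 at 20 µg/mL. ATP 10 µM in HEPES pH 7.4 buffer with MgCl2, MnCl2, Na3VO4 and DTT. Run 60 min at 37 °C. Detected with anti-phosphotyrosine PY99, HRP secondary antibody and o-phenylenediamine, read at 490 nm. Inhibition % = [1 − A490/A490 control]×100. 1% DMSO as negative control.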

Series [6] deals with Vascular endothelial growth factor receptor 2 (Homo sapiens) (UniProt P35968). Briefly: Inhibition of VEGFR2 (unknown origin) at 10 nM relative to control. In short, it runs like this: as §3
Sequence of Vascular endothelial growth factor receptor 2 (Homo sapiens) (P35968 whole entry): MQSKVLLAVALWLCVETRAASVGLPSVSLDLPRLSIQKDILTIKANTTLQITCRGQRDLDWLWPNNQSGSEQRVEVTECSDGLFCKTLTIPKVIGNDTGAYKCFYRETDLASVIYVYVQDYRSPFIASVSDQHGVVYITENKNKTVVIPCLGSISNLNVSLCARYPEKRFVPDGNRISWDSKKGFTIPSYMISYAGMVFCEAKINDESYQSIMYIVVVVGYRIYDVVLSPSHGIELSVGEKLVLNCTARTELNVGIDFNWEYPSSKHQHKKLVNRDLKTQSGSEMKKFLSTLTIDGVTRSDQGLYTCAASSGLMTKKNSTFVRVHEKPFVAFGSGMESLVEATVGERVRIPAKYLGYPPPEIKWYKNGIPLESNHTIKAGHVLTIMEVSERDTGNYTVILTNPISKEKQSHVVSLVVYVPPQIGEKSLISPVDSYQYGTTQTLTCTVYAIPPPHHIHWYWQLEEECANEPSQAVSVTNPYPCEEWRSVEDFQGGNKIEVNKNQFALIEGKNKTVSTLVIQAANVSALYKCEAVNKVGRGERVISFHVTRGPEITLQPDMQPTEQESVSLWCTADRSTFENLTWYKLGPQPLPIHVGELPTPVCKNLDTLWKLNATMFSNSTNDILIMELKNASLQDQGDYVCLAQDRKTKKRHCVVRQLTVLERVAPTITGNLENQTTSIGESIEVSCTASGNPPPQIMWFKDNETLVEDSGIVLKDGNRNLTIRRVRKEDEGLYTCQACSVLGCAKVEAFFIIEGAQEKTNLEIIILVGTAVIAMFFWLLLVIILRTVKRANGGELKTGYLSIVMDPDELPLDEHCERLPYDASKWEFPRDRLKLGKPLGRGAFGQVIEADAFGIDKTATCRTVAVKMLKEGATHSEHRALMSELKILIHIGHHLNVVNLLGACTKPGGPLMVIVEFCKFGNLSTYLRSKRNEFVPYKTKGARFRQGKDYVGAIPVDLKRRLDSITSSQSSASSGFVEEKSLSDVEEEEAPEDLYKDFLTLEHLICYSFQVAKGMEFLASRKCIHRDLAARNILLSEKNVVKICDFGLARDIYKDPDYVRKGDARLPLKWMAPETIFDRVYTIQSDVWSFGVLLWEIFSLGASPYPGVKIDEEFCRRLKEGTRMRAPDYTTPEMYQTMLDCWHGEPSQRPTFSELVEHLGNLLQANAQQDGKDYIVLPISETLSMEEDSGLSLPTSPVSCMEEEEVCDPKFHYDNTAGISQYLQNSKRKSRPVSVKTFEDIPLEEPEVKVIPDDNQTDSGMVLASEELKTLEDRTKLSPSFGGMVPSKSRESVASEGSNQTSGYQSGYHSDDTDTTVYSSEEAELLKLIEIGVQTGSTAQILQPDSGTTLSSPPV
Series [7] concerns the target Tyrosine-protein kinase ABL1 (Homo sapiens) (UniProt P00519). The experiment in a line: Inhibition of ABL (unknown origin) at 100 nM relative to control.
The nature of series [8]: MRT in ICR(CD-1) mouse at 10 mg/kg, po administered via gavage by triple quadrupole mass spectrometric analysis. Format: ADME, organism-based. As to conditions: in vivo. In short, it runs like this:
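Dosed by gavage at 1 mg/mL in 1% Tween80/water to male ICR mice, 18-22 g, n=3. Blood taken at 0.25, 0.5, 1, 2, 4, 8 and 24 h. Plasma precipitated with methanol:acetonitrile (1:1) containing internal standard, then UPLC-MS/MS on a C18 column with an ammonium acetate/formic acid–acetonitrile gradient. Tmax read directly from the data; MRT calculated per animal from concentration–time curves.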

For series [9], the system named is NCI-H1581. Briefly: Antitumor activity against human NCI-H1581 cells xenografted in po dosed nude mouse assessed as tumor growth inhibition administered as qd for 7 to 10 days. Format: functional, organism-based. An outline of the steps:
as §1

Series [10] addresses Focal adhesion kinase 1 (Homo sapiens) (UniProt Q05397). The experiment in a line: Inhibition of FAK (unknown origin) at 100 nM relative to control. An outline of the steps: as §2

Structures are written as SMILES.

The term inhibition denotes the change of the read-out against control, counted positive when it falls. A low value points to little suppression. The term MRT denotes a mean duration of stay, worked out from the concentration-time curve.

Sequence of Focal adhesion kinase 1 (Homo sapiens) (Q05397 2-1052 limits assumed): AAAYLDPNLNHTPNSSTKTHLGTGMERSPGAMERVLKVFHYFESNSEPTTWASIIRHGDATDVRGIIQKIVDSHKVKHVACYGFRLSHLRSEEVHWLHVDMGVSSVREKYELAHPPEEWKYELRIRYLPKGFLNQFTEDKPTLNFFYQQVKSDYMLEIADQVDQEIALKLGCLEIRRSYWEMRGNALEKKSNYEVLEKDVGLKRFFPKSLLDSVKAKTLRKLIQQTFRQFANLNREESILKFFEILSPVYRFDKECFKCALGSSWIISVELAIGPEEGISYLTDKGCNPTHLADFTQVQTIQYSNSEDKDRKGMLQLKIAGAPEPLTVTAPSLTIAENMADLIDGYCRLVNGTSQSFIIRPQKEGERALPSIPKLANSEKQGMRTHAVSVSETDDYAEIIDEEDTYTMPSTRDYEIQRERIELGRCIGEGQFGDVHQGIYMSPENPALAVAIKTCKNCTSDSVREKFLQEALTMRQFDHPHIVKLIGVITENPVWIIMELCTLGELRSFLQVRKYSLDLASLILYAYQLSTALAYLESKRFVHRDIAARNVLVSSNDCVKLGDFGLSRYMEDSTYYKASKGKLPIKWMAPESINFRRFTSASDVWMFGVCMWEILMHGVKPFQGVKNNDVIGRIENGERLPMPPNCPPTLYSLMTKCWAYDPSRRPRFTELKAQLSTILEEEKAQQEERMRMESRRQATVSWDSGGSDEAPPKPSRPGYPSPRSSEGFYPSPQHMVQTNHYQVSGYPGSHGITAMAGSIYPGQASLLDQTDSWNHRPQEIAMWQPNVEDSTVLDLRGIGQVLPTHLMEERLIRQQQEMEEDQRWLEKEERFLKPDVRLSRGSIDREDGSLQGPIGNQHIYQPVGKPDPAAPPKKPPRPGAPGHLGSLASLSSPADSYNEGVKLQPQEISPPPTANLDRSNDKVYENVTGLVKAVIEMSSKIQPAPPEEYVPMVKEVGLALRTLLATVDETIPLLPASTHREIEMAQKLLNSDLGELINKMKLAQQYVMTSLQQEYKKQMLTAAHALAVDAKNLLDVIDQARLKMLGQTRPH
Sequence of Proto-oncogene tyrosine-protein kinase Src (Homo sapiens) (P12931 2-536 limits assumed): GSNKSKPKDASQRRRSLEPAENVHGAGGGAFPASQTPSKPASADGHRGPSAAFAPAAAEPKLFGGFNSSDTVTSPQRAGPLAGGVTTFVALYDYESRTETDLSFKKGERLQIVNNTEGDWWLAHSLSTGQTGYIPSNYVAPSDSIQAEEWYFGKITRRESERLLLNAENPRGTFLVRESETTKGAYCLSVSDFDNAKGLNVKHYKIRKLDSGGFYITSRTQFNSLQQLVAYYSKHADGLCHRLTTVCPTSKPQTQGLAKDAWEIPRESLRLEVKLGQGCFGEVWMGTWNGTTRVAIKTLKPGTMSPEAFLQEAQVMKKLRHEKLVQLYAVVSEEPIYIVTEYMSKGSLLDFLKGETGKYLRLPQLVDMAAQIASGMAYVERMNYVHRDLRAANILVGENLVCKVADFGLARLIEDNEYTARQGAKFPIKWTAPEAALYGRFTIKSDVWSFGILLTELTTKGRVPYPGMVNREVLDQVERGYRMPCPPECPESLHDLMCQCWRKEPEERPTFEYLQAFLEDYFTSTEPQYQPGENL
Sequence of Tyrosine-protein kinase JAK2 (Homo sapiens) (O60674 whole entry, the tested form may be a part): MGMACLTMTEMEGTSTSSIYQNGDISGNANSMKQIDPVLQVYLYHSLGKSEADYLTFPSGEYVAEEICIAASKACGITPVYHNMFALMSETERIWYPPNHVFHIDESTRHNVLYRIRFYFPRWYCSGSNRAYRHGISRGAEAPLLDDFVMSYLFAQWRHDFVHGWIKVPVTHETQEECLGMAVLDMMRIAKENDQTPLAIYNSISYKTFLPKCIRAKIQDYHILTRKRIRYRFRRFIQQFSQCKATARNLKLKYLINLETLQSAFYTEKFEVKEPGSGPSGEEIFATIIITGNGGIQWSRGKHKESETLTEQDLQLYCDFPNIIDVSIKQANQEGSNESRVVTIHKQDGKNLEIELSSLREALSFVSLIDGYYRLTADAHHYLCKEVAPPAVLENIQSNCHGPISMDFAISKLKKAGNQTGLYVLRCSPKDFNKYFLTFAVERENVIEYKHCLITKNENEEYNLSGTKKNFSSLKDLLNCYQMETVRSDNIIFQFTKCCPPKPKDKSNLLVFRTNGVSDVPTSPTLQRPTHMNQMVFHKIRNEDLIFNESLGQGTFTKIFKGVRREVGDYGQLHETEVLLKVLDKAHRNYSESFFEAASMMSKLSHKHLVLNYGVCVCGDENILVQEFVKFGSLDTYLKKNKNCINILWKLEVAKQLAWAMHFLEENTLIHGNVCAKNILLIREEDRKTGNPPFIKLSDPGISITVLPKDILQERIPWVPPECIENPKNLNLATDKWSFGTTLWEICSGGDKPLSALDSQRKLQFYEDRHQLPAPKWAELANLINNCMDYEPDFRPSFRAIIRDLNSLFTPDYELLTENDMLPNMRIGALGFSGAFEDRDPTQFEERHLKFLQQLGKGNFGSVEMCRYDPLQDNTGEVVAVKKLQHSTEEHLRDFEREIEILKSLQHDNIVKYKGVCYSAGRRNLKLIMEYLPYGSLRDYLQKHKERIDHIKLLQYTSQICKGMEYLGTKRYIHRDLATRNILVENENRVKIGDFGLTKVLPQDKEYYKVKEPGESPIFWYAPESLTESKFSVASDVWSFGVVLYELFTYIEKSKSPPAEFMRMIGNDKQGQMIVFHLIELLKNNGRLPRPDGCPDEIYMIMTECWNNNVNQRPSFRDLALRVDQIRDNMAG

As for `Cc1ccc(C(=O)Nc2cccc(C(F)(F)F)c2)cc1-c1ccc2c(-c3cnn(C4CC4)c3)n[nH]c2c1`, the inhibition in vivo at 10 mg/kg in the series with NCI-H1581 [1] is 59.7%. Moreover, the inhibition in [2] is 4.4%; in series [3], 80.9%; in series [4], 5.4%; in [5] it was 96.8%; in series [6], 90.1%; in [7] it was 100%. In series [10], this molecule came in with an inhibition of 8.4%. This molecule also showed an MRT in series [8] of 5.71 h. The TGI entry in the series with NCI-H1581 [9] was “Dose-dependent effect”.

The record behind these values is ChEMBL document CHEMBL4411287, “Discovery and optimization of a series of 3-substituted indazole derivatives as multi-target kinase inhibitors for the treatment of lung squamous cell carcinoma” (Eur J Med Chem, 2019).
